High-throughput results: PubChem BioAssay, The Scripps Research Institute Molecular Screening Center
CHRM1 agonist – human M1 muscarinic receptor agonists, primary screen, Fluo-8 calcium fluorescence, CHO-K1 cells, HTS. Muscarinic acetylcholine receptor M1 (Homo sapiens), P11229. CHO-K1 hM1, agonist mode; 0% DMSO, 100% acetylcholine EC100. activation, % at 3 µM. actives 0.33% (n = 360,000). AID 588814, 2011;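 active = activation above the run's mean compound activation plus 3 SD, cut at about 16% in these data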;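 also: peak over basal fluorescence ratio within a 140 s kinetic read after compound addition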
CHRM5 PAM – human M5 muscarinic receptor positive allosteric modulators, primary screen, CHO-K1 cells, Fluo-8 calcium fluorescence; Muscarinic acetylcholine receptor M5 (Homo sapiens), P08912; actives 0.3% (n = 360,000); activation, % at 3 µM; CHO-K1 hM5, ACh EC20 PAM; 0% = ACh EC20, 100% = ACh EC100;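 active = activation above the run cutoff, the mean activation of all test compounds plus 3 SD, cut at about 18% in these data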
Target sequence (P08912 whole entry, looked up): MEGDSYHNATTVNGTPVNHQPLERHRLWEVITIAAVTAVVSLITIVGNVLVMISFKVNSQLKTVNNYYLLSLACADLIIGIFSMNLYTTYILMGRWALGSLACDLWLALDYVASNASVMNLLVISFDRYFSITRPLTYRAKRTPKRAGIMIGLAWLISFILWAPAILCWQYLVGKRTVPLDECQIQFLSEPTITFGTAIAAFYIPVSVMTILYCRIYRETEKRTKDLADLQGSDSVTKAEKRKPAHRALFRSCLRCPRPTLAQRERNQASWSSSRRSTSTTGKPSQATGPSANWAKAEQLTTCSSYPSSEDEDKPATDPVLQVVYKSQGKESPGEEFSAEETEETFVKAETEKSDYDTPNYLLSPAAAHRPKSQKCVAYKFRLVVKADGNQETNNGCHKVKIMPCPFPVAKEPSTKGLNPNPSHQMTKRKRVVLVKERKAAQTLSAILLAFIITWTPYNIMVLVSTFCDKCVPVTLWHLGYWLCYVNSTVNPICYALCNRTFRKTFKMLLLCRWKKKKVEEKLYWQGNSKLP
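Measured by: Fluo-8 calcium fluorescence; material: human M5 receptor in CHO-K1 cells; schedule: Post-acetylcholine fluorescence recording 140 s; benchmarks: low control EC20 acetylcholine (0%), high control EC100 acetylcholine (100%); read-out: Max/basal fluorescence ratio as % of EC20–EC100 ACh window; compound: single dose, 3 µM nominal final test concentration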
M1 antag – human M1 muscarinic receptor antagonists, primary screen, CHO-K1 cells, Fluo-8 calcium fluorescence, 1536-well; Muscarinic acetylcholine receptor M1 (Homo sapiens), P11229; CHO-K1 hM1, ACh EC80 antagonist; inhibition, % at 3 µM; actives 1.3% (n = 360,000); AID 588852, 2011;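 active = percent inhibition above its own plate's cutoff, namely the mean of that plate's compound wells plus 3 SD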;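 also: peak over basal fluorescence ratio during 140 s after agonist addition; 0% = ACh EC80 plus DMSO and 100% = DMSO alone without agonist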
CHRM1 PAM – human M1 muscarinic receptor positive allosteric modulators, primary screen, CHO-K1 cells, Fluo-8 calcium fluorescence, 1536-well. Muscarinic acetylcholine receptor M1 (Homo sapiens), P11229. CHO-K1 hM1, ACh EC20; 0% = ACh EC20, 100% = maximal ACh. activation, % at 3 µM. actives 0.088% (n = 360,000). AID 588819, 2011; in the data active = activation above about 19%, passing the limit was not always enough
CHRM5 agonist – human M5 muscarinic receptor agonists, primary screen, CHO-K1 cells, Fluo-8 calcium fluorescence; AID 624037, 2012; actives 0.19% (n = 360,000); activation, % at 3 µM; Muscarinic acetylcholine receptor M5 (Homo sapiens), P08912; CHO-K1 hM5 cells; 0% DMSO wells, 100% maximal acetylcholine response;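 active = activation above the run's mean over test compounds plus 3 SD, cut at about 23% in these data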;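 also: signal is peak over basal fluorescence ratio across the kinetic read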
M5 antag – human M5 muscarinic receptor antagonists, primary screen, CHO cells, Fluo-8 calcium fluorescence; Muscarinic acetylcholine receptor M5 (Homo sapiens), P08912; CHO-hM5 cells, ACh EC80; inhibition, % at 3 µM; actives 0.59% (n = 360,000); AID 624040, 2012;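 active = inhibition above a per-plate cutoff, the mean of that plate's test compounds plus 3 SD, cut at about 27% in these data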;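 also: 0% = acetylcholine EC80 with DMSO and 100% = DMSO without agonist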
The depositor's hits bear a star; x = no result shown. Compounds with a hit are over-represented: about 2% of the library has one in this group of screens.

SMILES	CHRM1 agonist	CHRM5 PAM	M1 antag	CHRM1 PAM	CHRM5 agonist	M5 antag
O=C(Cn1cnc2ccccc2c1=O)NCCC(=O)Nc1ccc2c(c1)OCO2	-6	9	-10	10	0	3
CCCCCC[N+](C)(C)CC/C=C1/c2ccccc2Sc2ccc(Cl)cc21	-7	-33	99*	-24	-18	99*
O=C(NCc1ccco1)c1ccc(CS(=O)c2ccccc2Cl)o1 (centres undefined)	8	-7	-3	21	0	7
CCc1ccccc1OCCCCN1CCCCC1	-9	-12	36*	-22	-22	9
CC(C)N1CC(=O)N2CSCC2C1=O (centres undefined)	x	1	x	x	4	-1
CSc1ccccc1OCc1cc(C(=O)N2CCCC(C)C2)no1 (centres undefined)	-5	-4	1	4	-5	-6
CC1(C)CC(=O)C2=C(C1)NC1=C(C(=O)c3ccccc31)C2c1ccc(O)cc1 (centres undefined)	-6	5	1	4	-1	4
COCCOC(=O)c1c(N)n(CCCN2CCOCC2)c2nc3ccccc3nc12	-5	19*	-9	8	4	-6
COc1ccc(-c2nnc(SCC(=O)Nc3ccccc3)n2C)cc1	-8	-3	13*	-14	-2	-1
CC(=O)c1cccc(OCC(=O)N(CCC2=CCCCC2)c2c(N)n(Cc3ccccc3)c(=O)[nH]c2=O)c1	-6	2	2	1	1	2
OCC1(CCCc2ccccc2)CCN(Cc2cnc(N3CCOCC3)s2)CC1	19*	2	6	-5	1	7
Cc1ccc[n+](CC(=O)c2cc3ccccc3oc2=O)c1	-11	-2	90*	-35	-7	-3
O=C(Cc1ccccc1Cl)c1ccccc1	2	9	-14	32*	-2	-2
COc1ccccc1C(CNC(=O)C(C)Oc1ccc(Br)cc1)N1CCCC1 (centres undefined)	-6	-23	31*	-22	-9	8
COc1ccc(Nc2ncnc3sccc23)cc1OC	-6	-7	-4	1	-2	9
CC(C)(C)OC(=O)NCCCCCc1nnc(SCC(=O)Nc2cccc(Cl)c2)o1	4	-22	36*	-13	9	20
Nc1[nH]c2cc([N+](=O)[O-])ccc2c1-c1ccccn1	16	-17	27	-14	26*	32*
CN1CCC(N2CCN(C3CN(Cc4ccc(F)cc4)S(=O)(=O)C3)CC2)CC1 (centres undefined)	-5	4	-10	13	0	-7
Cc1ccc(S(=O)(=O)N2[C@H](CC(=O)c3ccc(F)cc3)OC[C@@H]2C(C)C)cc1	x	-2	x	x	-4	-2
O=C(/C=C/c1ccccc1)NC(NC(=S)Nc1ccc(Cl)cc1)C(Cl)(Cl)Cl (centres undefined)	2	-31	17	-4	-3	15
CCCCNC(=O)c1cc(-c2ccccc2)sc1N	x	21*	x	x	7	-15
NCCCCCc1nnc(SCc2ccc(Cl)c(Cl)c2)o1	-7	-19	48*	-27	-7	36*
COc1cc(NC(=O)COc2cc(O)c3c(c2)OC(C)(C)CC3=O)cc(OC)c1OC	4	-25	52*	-29	13	43*
O=C(Nc1ccc2snnc2c1)Nc1cccc2ccccc12	17*	-19	-9	-7	10	16
CN(C)CCC(c1ccccc1)c1ccccn1 (centres undefined)	-7	-17	16	-21	-1	15
SMILES	CHRM1 agonist	CHRM5 PAM	M1 antag	CHRM1 PAM	CHRM5 agonist	M5 antag
CS(=O)(=O)Nc1ccc(F)cc1	x	-3	x	x	5	-8
COc1cccc(CNc2nc(NC(C)C)nc3ccsc23)c1	-2	-8	13	-14	1	12
COC(=O)[C@]12CCCCC=C1N(Cc1ccc3c(c1)OCO3)C(=O)[C@H](CC(=O)NCc1ccccc1)C2	x	-9	x	x	3	11
Cc1cc2c3c(c1)C(C)CC(C)(C)N3C(=O)C2=O (centres undefined)	-2	-3	3	1	19	2
CCOC(=O)c1ccc(CNCc2ccc(C)cc2)cc1	-10	-14	66*	-24	-6	12
O=C(NC(Cc1c[nH]c2ccccc12)C(=O)O)OCC1c2ccccc2-c2ccccc21 (centres undefined)	-10	-2	-12	15	-1	9
Cn1cc(SCC(=O)Nc2ccc3c(c2)OCO3)c2ccccc21	-6	-3	-18	12	0	0
CC(/C=N/NC(=O)c1sc(N)nc1C)=C\c1ccccc1	25*	-6	-3	8	8	-4
O=S1(=O)CC(N2CC=CC2)CN1C1CCCCC1 (centres undefined)	-8	3	-4	10	1	-2
CCOC(=O)C1CCN(S(=O)(=O)c2ccc3c(c2)CCN3C(C)=O)CC1	1	-13	11	-8	-3	32*
CCN1C(=O)N[C@@H](c2cccc(F)c2)C(C(C)=O)=C1C	4	-5	-24	31*	2	8
CCOCc1nnc(NC(=O)c2ccco2)s1	-1	4	2	6	-7	3
